# According to ChEMBL document CHEMBL1156517, “Targeting thyroid hormone receptor-beta agonists to the liver reduces cholesterol and triglycerides and improves the therapeutic index” (Proc Natl Acad Sci U S A, 2007):
# Legend:
# Set-up in all cases: dose 5 mg/kg, route oral
# Details in all cases: in vivo
# Blood [1] = assay: Biodistribution in Sprague-Dawley rat blood at 5 mg/kg, po after 24 hrs; type: ADME, organism-based
# Procedure, shortened: (§1)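 Male SD rats (n = 4 per group) were dosed orally with [¹⁴C]-labelled prodrug at 5 mg/kg. Animals were killed 3 or 24 h after dosing. Harvested tissues, blood and plasma were processed and analysed directly for radioactivity by liquid scintillation counting.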
# [2] = Biodistribution in Sprague-Dawley rat urinary bladder at 5 mg/kg, po after 3 hrs; type: ADME, organism-based
# Procedure, shortened: (§2)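 Male SD rats (n = 4 per group) were given [¹⁴C]-labelled compound at 5 mg/kg per os. They were killed 3 and 24 h after dosing. Harvested tissues were processed and radioactivity was measured directly by liquid scintillation counting.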
# Pancreas [3] = assay: Biodistribution in Sprague-Dawley rat pancreas at 5 mg/kg, po after 24 hrs; type: ADME, organism-based; procedure, shortened: as §1
# [4] = Biodistribution in Sprague-Dawley rat femur bone at 5 mg/kg, po after 24 hrs; type: ADME, organism-based, Bone element; procedure, shortened: as §1
# Thyroid gland [5] = assay: Biodistribution in Sprague-Dawley rat thyroid at 5 mg/kg, po after 24 hrs; type: ADME, organism-based; procedure, shortened: as §2
# Blood [6] = assay: Biodistribution in Sprague-Dawley rat blood at 5 mg/kg, po after 3 hrs; type: ADME, organism-based; procedure, shortened: as §1
# Heart [7] = assay: Biodistribution in Sprague-Dawley rat heart at 5 mg/kg, po after 24 hrs; type: ADME, organism-based; procedure, shortened: as §1
# [8] = Biodistribution in Sprague-Dawley rat bone marrow at 5 mg/kg, po after 24 hrs; type: ADME, organism-based; procedure, shortened: as §1
# [9] = Biodistribution in Sprague-Dawley rat stomach C&W at 5 mg/kg, po after 3 hrs; type: ADME, organism-based; procedure, shortened: as §2
# Heart [10] = assay: Biodistribution in Sprague-Dawley rat heart at 5 mg/kg, po after 3 hrs; type: ADME, organism-based; procedure, shortened: as §1
# [11] = Biodistribution in Sprague-Dawley rat small intestine C&W at 5 mg/kg, po after 3 hrs; type: ADME, organism-based; procedure, shortened: as §1
# [12] = Biodistribution in Sprague-Dawley rat cervical lymph node at 5 mg/kg, po after 24 hrs; type: ADME, organism-based; procedure, shortened: as §1
# Spleen [13] = assay: Biodistribution in Sprague-Dawley rat spleen at 5 mg/kg, po after 3 hrs; type: ADME, organism-based; procedure, shortened: as §2
# [14] = Biodistribution in Sprague-Dawley rat small intestine C&W at 5 mg/kg, po after 24 hrs; type: ADME, organism-based; procedure, shortened: as §1
# [15] = Biodistribution in Sprague-Dawley rat small intestine at 5 mg/kg, po after 24 hrs; type: ADME, organism-based; procedure, shortened: as §1
# [16] = Biodistribution in Sprague-Dawley rat large intestine C&W at 5 mg/kg, po after 24 hrs; type: ADME, organism-based; procedure, shortened: as §1
# Spleen [17] = assay: Biodistribution in Sprague-Dawley rat spleen at 5 mg/kg, po after 24 hrs; type: ADME, organism-based; procedure, shortened: as §1
# Pancreas [18] = assay: Biodistribution in Sprague-Dawley rat pancreas at 5 mg/kg, po after 3 hrs; type: ADME, organism-based; procedure, shortened: as §1
# [19] = Biodistribution in Sprague-Dawley rat stomach at 5 mg/kg, po after 3 hrs; type: ADME, organism-based; procedure, shortened: as §2
# Adrenal gland [20] = assay: Biodistribution in Sprague-Dawley rat adrenal gland at 5 mg/kg, po after 3 hrs; type: ADME, organism-based; procedure, shortened: as §1
# [21] = Biodistribution in Sprague-Dawley rat large intestine at 5 mg/kg, po after 24 hrs; type: ADME, organism-based; procedure, shortened: as §1
# [22] = Biodistribution in Sprague-Dawley rat urinary bladder at 5 mg/kg, po after 24 hrs; type: ADME, organism-based; procedure, shortened: as §2
# [23] = Biodistribution in Sprague-Dawley rat epididymal fat at 5 mg/kg, po after 3 hrs; type: ADME, organism-based, Adipose tissue; procedure, shortened: as §1
# Plasma [24] = assay: Biodistribution in Sprague-Dawley rat plasma at 5 mg/kg, po after 24 hrs; type: ADME, organism-based; procedure, shortened: as §1
# Muscle tissue [25] = assay: Biodistribution in Sprague-Dawley rat muscle at 5 mg/kg, po after 24 hrs; type: ADME, organism-based; procedure, shortened: as §1
# Liver [26] = assay: Biodistribution in Sprague-Dawley rat liver at 5 mg/kg, po after 24 hrs; type: ADME, organism-based; procedure, shortened: as §1
# [27] = Biodistribution in Sprague-Dawley rat eyes at 5 mg/kg, po after 3 hrs; type: ADME, organism-based, Eye; procedure, shortened: as §1
# [28] = Biodistribution in Sprague-Dawley rat eyes at 5 mg/kg, po after 24 hrs; type: ADME, organism-based, Eye; procedure, shortened: as §1
# Testes [29] = assay: Biodistribution in Sprague-Dawley rat testes at 5 mg/kg, po after 3 hrs; type: ADME, organism-based, Testis; procedure, shortened: as §2
# [30] = Biodistribution in Sprague-Dawley rat bone marrow at 5 mg/kg, po after 3 hrs; type: ADME, organism-based; procedure, shortened: as §1
# Liver [31] = assay: Biodistribution in Sprague-Dawley rat liver at 5 mg/kg, po after 3 hrs; type: ADME, organism-based; procedure, shortened: as §1
# Prostate gland [32] = assay: Biodistribution in Sprague-Dawley rat prostate at 5 mg/kg, po after 3 hrs; type: ADME, organism-based; procedure, shortened: as §1
# Brain [33] = assay: Biodistribution in Sprague-Dawley rat brain at 5 mg/kg, po after 24 hrs; type: ADME, organism-based; procedure, shortened: as §1
# Adrenal gland [34] = assay: Biodistribution in Sprague-Dawley rat adrenal gland at 5 mg/kg, po after 24 hrs; type: ADME, organism-based; procedure, shortened: as §1
# Brain [35] = assay: Biodistribution in Sprague-Dawley rat brain at 5 mg/kg, po after 3 hrs; type: ADME, organism-based; procedure, shortened: as §1
# [36] = Biodistribution in Sprague-Dawley rat mesenteric lymph at 5 mg/kg, po after 24 hrs; type: ADME, organism-based, Mesenteric lymph node; procedure, shortened: as §1
# [37] = Biodistribution in Sprague-Dawley rat small intestine at 5 mg/kg, po after 3 hrs; type: ADME, organism-based; procedure, shortened: as §1
# [38] = Biodistribution in Sprague-Dawley rat pituitary gland at 5 mg/kg, po after 24 hrs; type: ADME, organism-based; procedure, shortened: as §1
# Thyroid gland [39] = assay: Biodistribution in Sprague-Dawley rat thyroid at 5 mg/kg, po after 3 hrs; type: ADME, organism-based; procedure, shortened: as §2
# [40] = Biodistribution in Sprague-Dawley rat cervical lymph node at 5 mg/kg, po after 3 hrs; type: ADME, organism-based; procedure, shortened: as §1
# Prostate gland [41] = assay: Biodistribution in Sprague-Dawley rat prostate at 5 mg/kg, po after 24 hrs; type: ADME, organism-based; procedure, shortened: as §1
# [42] = Biodistribution in Sprague-Dawley rat epididymal fat at 5 mg/kg, po after 24 hrs; type: ADME, organism-based, Adipose tissue; procedure, shortened: as §1
# [43] = Biodistribution in Sprague-Dawley rat large intestine at 5 mg/kg, po after 3 hrs; type: ADME, organism-based
# Procedure, shortened: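 Male SD rats (n = 4 per group) were given a single oral dose of [¹⁴C]-labelled prodrug at 5 mg/kg. They were killed at 3 and 24 h after dosing. Harvested tissues were processed and analysed directly by liquid scintillation counting to give tissue radioactivity concentrations.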
# Zone of skin [44] = assay: Biodistribution in Sprague-Dawley rat skin at 5 mg/kg, po after 24 hrs; type: ADME, organism-based; procedure, shortened: as §1
# [45] = Biodistribution in Sprague-Dawley rat pituitary gland at 5 mg/kg, po after 3 hrs; type: ADME, organism-based; procedure, shortened: as §1
# Lung [46] = assay: Biodistribution in Sprague-Dawley rat lung at 5 mg/kg, po after 24 hrs; type: ADME, organism-based; procedure, shortened: as §1
# Testes [47] = assay: Biodistribution in Sprague-Dawley rat testes at 5 mg/kg, po after 24 hrs; type: ADME, organism-based, Testis; procedure, shortened: as §2
# [48] = Biodistribution in Sprague-Dawley rat stomach at 5 mg/kg, po after 24 hrs; type: ADME, organism-based; procedure, shortened: as §2
# Kidney [49] = assay: Biodistribution in Sprague-Dawley rat kidney at 5 mg/kg, po after 24 hrs; type: ADME, organism-based; procedure, shortened: as §1
# Plasma [50] = assay: Biodistribution in Sprague-Dawley rat plasma at 5 mg/kg, po after 3 hrs; type: ADME, organism-based; procedure, shortened: as §1
# [51] = Biodistribution in Sprague-Dawley rat femur bone at 5 mg/kg, po after 3 hrs; type: ADME, organism-based, Bone element; procedure, shortened: as §1
# [52] = Biodistribution in Sprague-Dawley rat stomach C&W at 5 mg/kg, po after 24 hrs; type: ADME, organism-based; procedure, shortened: as §2
# Thymus [53] = assay: Biodistribution in Sprague-Dawley rat thymus at 5 mg/kg, po after 24 hrs; type: ADME, organism-based; procedure, shortened: as §2
# [54] = Biodistribution in Sprague-Dawley rat mesenteric lymph at 5 mg/kg, po after 3 hrs; type: ADME, organism-based, Mesenteric lymph node; procedure, shortened: as §1
# Muscle tissue [55] = assay: Biodistribution in Sprague-Dawley rat muscle at 5 mg/kg, po after 3 hrs; type: ADME, organism-based; procedure, shortened: as §1
# Kidney [56] = assay: Biodistribution in Sprague-Dawley rat kidney at 5 mg/kg, po after 3 hrs; type: ADME, organism-based; procedure, shortened: as §1
# Thymus [57] = assay: Biodistribution in Sprague-Dawley rat thymus at 5 mg/kg, po after 3 hrs; type: ADME, organism-based; procedure, shortened: as §2
# Zone of skin [58] = assay: Biodistribution in Sprague-Dawley rat skin at 5 mg/kg, po after 3 hrs; type: ADME, organism-based; procedure, shortened: as §1
# [59] = Biodistribution in Sprague-Dawley rat large intestine C&W at 5 mg/kg, po after 3 hrs; type: ADME, organism-based; procedure, shortened: as §1
# Lung [60] = assay: Biodistribution in Sprague-Dawley rat lung at 5 mg/kg, po after 3 hrs; type: ADME, organism-based; procedure, shortened: as §1
smiles,measurement,setting,value
Cc1cc(OCP2(=O)OCC[C@@H](c3cccc(Cl)c3)O2)cc([14CH3])c1Cc1ccc(O)c(C(C)C)c1 (stereo not given in full),Drug uptake,Blood [1],0.05 nmol/g
same,Drug uptake,[2],0.18 nmol/g
same,Drug uptake,Pancreas [3],0.25 nmol/g
same,Drug uptake,[4],0.02 nmol/g
same,Drug uptake,Thyroid gland [5],0.03 nmol/g
same,Drug uptake,Blood [6],0.12 nmol/g
same,Drug uptake,Heart [7],0.05 nmol/g
same,Drug uptake,[8],0.01 nmol/g
same,Drug uptake,[9],24.52 nmol/g
same,Drug uptake,Heart [10],0.36 nmol/g
same,Drug uptake,[11],39.69 nmol/g
same,Drug uptake,[12],0.03 nmol/g
same,Drug uptake,Spleen [13],2.57 nmol/g
same,Drug uptake,[14],0.2 nmol/g
same,Drug uptake,[15],0.4 nmol/g
same,Drug uptake,[16],2.5 nmol/g
same,Drug uptake,Spleen [17],0.01 nmol/g
same,Drug uptake,Pancreas [18],0.25 nmol/g
same,Drug uptake,[19],76.96 nmol/g
same,Drug uptake,Adrenal gland [20],0.77 nmol/g
same,Drug uptake,[21],0.64 nmol/g
same,Drug uptake,[22],0.05 nmol/g
same,Drug uptake,[23],0.15 nmol/g
same,Drug uptake,Plasma [24],0.05 nmol/g
same,Drug uptake,Muscle tissue [25],0.01 nmol/g
same,Drug uptake,Liver [26],3.67 nmol/g
same,Drug uptake,[27],0.04 nmol/g
same,Drug uptake,[28],0.01 nmol/g
same,Drug uptake,Testes [29],0.03 nmol/g
same,Drug uptake,[30],0.06 nmol/g
same,Drug uptake,Liver [31],6.67 nmol/g
same,Drug uptake,Prostate gland [32],0.12 nmol/g
same,Drug uptake,Brain [33],0.01 nmol/g
same,Drug uptake,Adrenal gland [34],0.09 nmol/g
same,Drug uptake,Brain [35],0.03 nmol/g
same,Drug uptake,[36],0.05 nmol/g
same,Drug uptake,[37],28.56 nmol/g
same,Drug uptake,[38],0.02 nmol/g
same,Drug uptake,Thyroid gland [39],0.2 nmol/g
same,Drug uptake,[40],0.12 nmol/g
same,Drug uptake,Prostate gland [41],0.03 nmol/g
same,Drug uptake,[42],0.55 nmol/g
same,Drug uptake,[43],1.23 nmol/g
same,Drug uptake,Zone of skin [44],0.15 nmol/g
same,Drug uptake,[45],0.09 nmol/g
same,Drug uptake,Lung [46],0.04 nmol/g
same,Drug uptake,Testes [47],0.04 nmol/g
same,Drug uptake,[48],0.22 nmol/g
same,Drug uptake,Kidney [49],0.14 nmol/g
same,Drug uptake,Plasma [50],0.15 nmol/g
same,Drug uptake,[51],0.14 nmol/g
same,Drug uptake,[52],0.06 nmol/g
same,Drug uptake,Thymus [53],0.01 nmol/g
same,Drug uptake,[54],16.61 nmol/g
same,Drug uptake,Muscle tissue [55],0.07 nmol/g
same,Drug uptake,Kidney [56],0.48 nmol/g
same,Drug uptake,Thymus [57],0.09 nmol/g
same,Drug uptake,Zone of skin [58],0.08 nmol/g
same,Drug uptake,[59],4.68 nmol/g
same,Drug uptake,Lung [60],0.31 nmol/g
